The values below come from publication PMC4878416 (Diabetes, 2016).

The structures appear in SMILES notation.

By remaining activity is commonly meant the signal under treatment as a percentage of the control signal. The IC50 is the midpoint of a concentration-inhibition curve.

One experiment deals with human β-cells. As to the kind of experiment: EdU incorporation proliferation assay in dissociated human islet cells. Format: cell-based. The method, boiled down:
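Human islets dissociated in Accutase (5,000 IEQ/mL, 37°C, 20 min), resuspended in CMRL complete medium and seeded at ~30,000 (96-well) or ~15,000 (384-well) cells per well. EdU was present throughout the 6-day treatment, including FK506 cotreatment. Cells were fixed (3% PFA), permeabilised (0.2% Triton X-100) and stained for C-peptide and DAPI. EdU+ β-cells were scored by automated imaging and manually; 4 wells, 9 fields each; mean ± SD; two-tailed t test vs DMSO.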

A further experiment deals with T1, tyrosine kinase TXK (Homo sapiens, UniProt P42681).
T1 sequence (P42681 1-527): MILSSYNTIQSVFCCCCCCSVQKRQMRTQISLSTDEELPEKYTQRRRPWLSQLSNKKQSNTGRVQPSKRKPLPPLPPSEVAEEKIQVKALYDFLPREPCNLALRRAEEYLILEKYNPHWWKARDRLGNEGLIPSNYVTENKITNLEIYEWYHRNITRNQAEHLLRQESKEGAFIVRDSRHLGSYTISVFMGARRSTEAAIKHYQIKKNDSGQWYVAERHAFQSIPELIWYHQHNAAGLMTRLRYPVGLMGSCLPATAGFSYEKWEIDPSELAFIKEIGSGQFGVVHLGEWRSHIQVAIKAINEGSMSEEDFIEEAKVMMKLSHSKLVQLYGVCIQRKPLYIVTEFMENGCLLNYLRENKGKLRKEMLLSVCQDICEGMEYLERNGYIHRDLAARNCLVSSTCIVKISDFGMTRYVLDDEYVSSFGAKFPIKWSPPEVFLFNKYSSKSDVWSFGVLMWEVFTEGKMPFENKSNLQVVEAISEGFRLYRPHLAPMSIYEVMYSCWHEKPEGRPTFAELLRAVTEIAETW
As to the kind of experiment: Human kinome profiling, TXK. Format: biochemical. Particulars: read-out: remaining activity TXK. The method, boiled down: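 Human kinases profiled by commercial providers under their standard protocols; ATP within 15 μmol/L of the apparent KM for each enzyme.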

A further experiment deals with adenosine kinase. Particulars: read-out: IC50 adenosine kinase; cited from earlier work.
For the next experiment, the target named is DYRK1A (Homo sapiens, UniProt Q13627). The experiment in a line: Biochemical assay for DYRK1A activity using the purified catalytic domain.
Experiment [1] has as its system human islet cells (all cell types). The conditions noted are these: cited from earlier work.
For experiment [2], the system named is p27KIP phosphorylation (S10). The experiment in a line: Western blot of p27KIP phosphorylation. It is filed as cell-based, rat. Particulars: INS-1E cells, 24 or 48 h, 10 μmol/L harmine or 0.5 μmol/L 5-IT. In short, it runs like this:
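Cells were treated after overnight attachment and lysed in RIPA buffer. Western blots were probed for p27KIP S10 phosphorylation, with actin as loading control.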

As for `Nc1ncnc2nc(-c3ccc(N4CCOCC4)nc3)cc(-c3cccc(Br)c3)c12` [ABT-702, 4-amino-5-(3-bromophenyl)-7-(6-morpholinopyridin-3-yl)pyrido[2,3-d]pyrimidine], the “effect on EdU incorporation” value in the experiment on human β-cells (tested up to 20 μmol/L, 6-day treatment) is listed as “no effect”. Also, the remaining activity at 0.5 µM at tyrosine kinase TXK was 60%. In addition, the IC50 on adenosine kinase is 1.7 nM.
For `COc1ccc2c3c([nH]c2c1)C(C)=NCC3` [harmaline], the “effect on EdU incorporation versus vehicle” value in the experiment on human β-cells (6-day treatment) is given as “no effect”. Moreover, the “activity toward DYRK1A” value at DYRK1A is listed as “no activity”.
`COC(=O)C1=C(C)NC(C)=C([N+](=O)[O-])C1c1ccccc1C(F)(F)F` (stereo not shown) [Bay K8644]: the “cellular proliferation in human islet cell culture” value in experiment [1] is “induces nonspecific cellular proliferation”.
As to `COc1ccc2c(c1)[nH]c1c(C)nccc12` [harmine], the “effect on EdU-positive cells” value in the experiment with human β-cells (5 and 10 μmol/L, 6-day treatment) is given as “dose-dependent increase”. The p27KIP phosphorylation result in experiment [2] was “decrease”.
`C=CC[C@@H]1/C=C(\C)C[C@H](C)C[C@H](OC)[C@H]2O[C@@](O)(C(=O)C(=O)N3CCCC[C@H]3C(=O)O[C@H](/C(C)=C/[C@@H]3CC[C@@H](O)[C@H](OC)C3)[C@H](C)[C@@H](O)CC1=O)[C@H](C)C[C@@H]2OC` [FK506]: the “effect of cotreatment on 5-IT-induced EdU-positive β-cells” value with human β-cells (1 μmol/L FK506 with 1 μmol/L 5-IT) is reported as “completely blocked”. Also, in the experiment on human β-cells (1 μmol/L FK506 with 10 μmol/L harmine), the “effect of cotreatment on harmine-induced EdU-positive β-cells” value is “completely blocked”.
